Assay results reported in ChEMBL document CHEMBL1155083, “Piperazine sulfonamides as potent, selective, and orally available 11beta-hydroxysteroid dehydrogenase type 1 inhibitors with efficacy in the rat cortisone-induced hyperinsulinemia model” (J Med Chem, 2008).
The source made the active and inactive calls. The calls are words filed in the database; no cut-off is given here.

How the values were obtained:
[1] = target: T1, 11-beta-hydroxysteroid dehydrogenase type 2 (Homo sapiens) (UniProt P80365); assay: Inhibition of 11betaHSD2 at 100 uM by cell based assay
T1 sequence (whole entry): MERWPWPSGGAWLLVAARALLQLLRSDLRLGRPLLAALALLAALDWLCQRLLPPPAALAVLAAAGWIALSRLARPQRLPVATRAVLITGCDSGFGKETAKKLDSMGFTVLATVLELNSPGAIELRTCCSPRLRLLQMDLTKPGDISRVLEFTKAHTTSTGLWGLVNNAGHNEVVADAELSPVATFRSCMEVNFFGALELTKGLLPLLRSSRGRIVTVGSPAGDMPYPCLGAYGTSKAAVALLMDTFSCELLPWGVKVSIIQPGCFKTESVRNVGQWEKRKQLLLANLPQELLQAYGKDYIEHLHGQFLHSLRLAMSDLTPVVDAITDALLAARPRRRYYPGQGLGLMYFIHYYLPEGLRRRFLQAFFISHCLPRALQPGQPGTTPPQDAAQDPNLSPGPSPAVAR

[2] = target: T2, 11-beta-hydroxysteroid dehydrogenase 1 (Mus musculus, UniProt P50172); assay: Inhibition of C57BL/6 mouse 11betaHSD1 in presence of human serum
T2 sequence (P50172 whole entry): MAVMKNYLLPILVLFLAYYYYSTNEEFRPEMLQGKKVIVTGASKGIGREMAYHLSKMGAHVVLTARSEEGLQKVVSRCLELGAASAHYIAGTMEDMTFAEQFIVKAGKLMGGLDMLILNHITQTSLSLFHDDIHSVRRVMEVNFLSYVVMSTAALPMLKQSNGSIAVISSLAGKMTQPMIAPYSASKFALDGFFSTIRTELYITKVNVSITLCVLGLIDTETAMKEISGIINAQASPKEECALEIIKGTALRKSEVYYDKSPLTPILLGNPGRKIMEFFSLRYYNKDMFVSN

[3] = target: 11-beta-hydroxysteroid dehydrogenase 1 (Homo sapiens, UniProt P28845); assay: Inhibition of human 11betaHSD1 expressed in CHO cells by cell based assay
11-beta-hydroxysteroid dehydrogenase 1 (Homo sapiens, UniProt P28845), sequence (P28845 whole entry): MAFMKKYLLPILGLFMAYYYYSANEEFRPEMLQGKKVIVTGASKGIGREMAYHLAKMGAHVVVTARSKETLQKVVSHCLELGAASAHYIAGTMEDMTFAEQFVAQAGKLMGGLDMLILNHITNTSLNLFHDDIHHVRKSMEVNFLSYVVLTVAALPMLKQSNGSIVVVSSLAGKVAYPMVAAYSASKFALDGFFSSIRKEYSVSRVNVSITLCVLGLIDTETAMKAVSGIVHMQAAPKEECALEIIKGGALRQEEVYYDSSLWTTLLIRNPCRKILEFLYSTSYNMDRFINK

[4] = target: T2, 11-beta-hydroxysteroid dehydrogenase 1; assay: Inhibition of mouse 11betaHSD1 expressed in CHO cells by cell based assay
[5] = Oral bioavailability in mouse at 30 mg/kg; type: ADME, organism-based; conditions: in vivo
[6] = Metabolic stability assessed as half life in mouse liver microsomes
Mus musculus [7] = assay: Ex vivo inhibition of 11betaHSD1 in C57BL/6 mouse assessed as conversion of [3H]cortisone to [3H]cortisole in liver at 30 mg/kg, po; type: functional; conditions: C57BL/6, Liver
Procedure, shortened: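 Mice dosed orally; sacrificed 5 h after dosing. Liver samples taken and 11β-HSD1 conversion of cortisone to cortisol measured; percent inhibition reported.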

[8] = Clearance in mouse at 2 mg/kg, iv; type: ADME, organism-based; set-up: dose 2 mg/kg, route intravenous; conditions: in vivo
[9] = Metabolic stability assessed as half life in human liver microsomes
Rattus norvegicus [10] = assay: Ex vivo inhibition of 11betaHSD1 in Sprague-Dawley rat assessed as conversion of [3H]cortisone to [3H]cortisole in liver at 30 mg/kg, po after 2 hrs; type: functional
[11] = Cmax in Sprague-Dawley rat at 30 mg/kg, po; type: ADME, organism-based; set-up: dose 30 mg/kg, route oral; conditions: in vivo
Procedure, shortened: (§1)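 Oral PK in rats; single dose 30 mg/kg by gavage, formulated in 0.5% methyl cellulose/2% Tween; plasma exposure reported as Cmax (ng/mL) and AUC (ng·h/mL).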

[12] = target: 11-beta-hydroxysteroid dehydrogenase 1 (Rattus norvegicus, UniProt P16232); assay: Inhibition of rat 11betaHSD1
11-beta-hydroxysteroid dehydrogenase 1 (Rattus norvegicus, UniProt P16232), sequence (P16232 whole entry): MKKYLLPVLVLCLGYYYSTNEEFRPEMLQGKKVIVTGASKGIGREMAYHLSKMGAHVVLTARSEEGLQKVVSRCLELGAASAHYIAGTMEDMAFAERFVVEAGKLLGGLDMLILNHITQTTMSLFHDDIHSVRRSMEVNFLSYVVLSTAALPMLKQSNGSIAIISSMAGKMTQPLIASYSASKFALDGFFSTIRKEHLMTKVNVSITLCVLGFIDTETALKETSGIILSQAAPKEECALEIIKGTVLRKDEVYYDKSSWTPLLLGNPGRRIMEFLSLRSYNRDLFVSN
Procedure, shortened: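 Potency against rat enzyme measured in a cell-based assay using CHO cells expressing rat 11β-HSD1; IC50 reported.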

Rattus norvegicus [13] = species: Rattus norvegicus; assay: Effect on glucose level in cortisone-induced Sprague-Dawley rat hyperinsulinemia model; type: functional, organism-based
Procedure, shortened: (§2)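 Male SD rats given cortisone in drinking water (2 mg/mL); inhibitors dosed orally b.i.d. for 7 days. On day 7, body weight, food intake, liquid consumption, plasma glucose and serum insulin were measured; insulin reduction expressed as percent.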

Rattus norvegicus [14] = assay: Effect on cortisone-induced Sprague-Dawley rat hyperinsulinemia model assessed as reduction in insulin at 30 mg/kg, bid after 7 days; type: functional; set-up: scale not given: the % may be the effect or the level left; procedure, shortened: as §2
[15] = AUC in Sprague-Dawley rat at 30 mg/kg, po; type: ADME, organism-based; set-up: dose 30 mg/kg, route oral; conditions: plasma; procedure, shortened: as §1
Rattus norvegicus [16] = assay: Effect on cortisone-induced Sprague-Dawley rat hyperinsulinemia model assessed as reduction in insulin at 60 mg/kg, bid after 7 days; type: functional; set-up: scale not given: the % may be the effect or the level left; procedure, shortened: as §2
Mus musculus [17] = assay: Ex vivo inhibition of 11betaHSD1 in C57BL/6 mouse assessed as conversion of [3H]cortisone to [3H]cortisole in liver at 10 mg/kg, po; type: functional; conditions: C57BL/6, Liver

Activity [1] | IC50 [2] | IC50 [3] | IC50 [4] | half-life [6] | SMILES | other results
inactive | 67 nM | 15 nM | 10 nM | – | C[C@@H]1CN(c2ccc(F)cc2C(F)(F)F)CCN1S(=O)(=O)c1cccc(N2CCCCC2)c1 | –
inactive | 90 nM | 160 nM | 10 nM | > 30 min | C[C@@H]1CN(c2ccc(F)cc2C(F)(F)F)CCN1S(=O)(=O)c1cccc(N2CCC(C(=O)O)C2)c1 (stereo partly drawn) | bioavailability [5]: 100%; inhibition in vivo at 30 mg/kg (Mus musculus [7]): 36%; clearance [8]: 55 mL/min/kg
inactive | 56 nM | 61 nM | 16 nM | – | C[C@@H]1CN(c2ccc(F)cc2C(F)(F)F)CCN1S(=O)(=O)c1cccc(N2CCCC2)c1 | –
inactive | – | 52 nM | 420 nM | 3 min | O=S(=O)(c1ccc(Cl)c(Cl)c1)N1CCN(c2ccccc2C(F)(F)F)CC1 | half-life [9]: 4 min
inactive | 130 nM | 300 nM | 37 nM | > 30 min | C[C@@H]1CN(c2ccc(F)cc2C(F)(F)F)CCN1S(=O)(=O)c1cccc(OC(C)(C)C(=O)O)c1 | bioavailability [5]: 100%; inhibition in vivo at 30 mg/kg (Rattus norvegicus [10]): 35%; Cmax [11]: 9180 ng/mL; inhibition in vivo at 30 mg/kg (Mus musculus [7]): 38%; IC50 [12]: 110 nM; clearance [8]: 25 mL/min/kg; Activity (Rattus norvegicus [13]): inactive; Activity (Rattus norvegicus [14]): 30%; AUC [15]: 51100 ng·h/mL
inactive | 73 nM | 74 nM | 11 nM | – | C[C@@H]1CN(c2ccc(F)cc2C(F)(F)F)CCN1S(=O)(=O)c1cccc(-n2ccnc2)c1 | –
inactive | 28 nM | 21 nM | 12 nM | 15 min | C[C@@H]1CN(c2ccc(F)cc2C(F)(F)F)CCN1S(=O)(=O)c1cccc(N2CCN(C)CC2)c1 | bioavailability [5]: 79%; inhibition in vivo at 30 mg/kg (Rattus norvegicus [10]): 32%; Cmax [11]: 246 ng/mL; inhibition in vivo at 30 mg/kg (Mus musculus [7]): 45%; IC50 [12]: 42 nM; clearance [8]: 36 mL/min/kg; Activity (Rattus norvegicus [13]): inactive; Activity (Rattus norvegicus [16]): 11%; AUC [15]: 2280 ng·h/mL
inactive | 100 nM | 13 nM | 12 nM | – | C[C@@H]1CN(c2ccc(F)cc2C(F)(F)F)CCN1S(=O)(=O)c1cccc(-n2cccn2)c1 | –
inactive | 42 nM | 26 nM | 10 nM | 12 min | C[C@@H]1CN(c2ccc(F)cc2C(F)(F)F)CCN1S(=O)(=O)c1cccc(-n2cncn2)c1 | bioavailability [5]: 34%; inhibition in vivo at 30 mg/kg (Rattus norvegicus [10]): 59%; Cmax [11]: 149 ng/mL; IC50 [12]: 81 nM; clearance [8]: 13 mL/min/kg; Activity (Rattus norvegicus [13]): inactive; Activity (Rattus norvegicus [16]): 34%; inhibition in vivo at 10 mg/kg (Mus musculus [17]): 44%; AUC [15]: 1040 ng·h/mL
inactive | – | 1600 nM | 4700 nM | 2 min | C[C@@H]1CN(c2ncccc2Cl)[C@@H](C)CN1S(=O)(=O)c1ccc(Cl)c(Cl)c1 (relative stereo) | half-life [9]: 3 min
inactive | 32 nM | 69 nM | 27 nM | – | C[C@@H]1CN(c2ccc(F)cc2C(F)(F)F)CCN1S(=O)(=O)c1cccc(N2CCCC2C(=O)O)c1 (stereo partly drawn) | –
inactive | 55 nM | 11 nM | 10 nM | – | COC(=O)C1CCN(c2cccc(S(=O)(=O)N3CCN(c4ccc(F)cc4C(F)(F)F)C[C@H]3C)c2)C1 (stereo partly drawn) | –
inactive | 41 nM | 28 nM | 20 nM | – | C[C@@H]1CN(c2ccc(F)cc2C(F)(F)F)CCN1S(=O)(=O)c1cccc(N2CC[C@H](O)C2)c1 | –
inactive | – | 10 nM | 10 nM | 3 min | C[C@@H]1CN(c2ccccc2C(F)(F)F)CCN1S(=O)(=O)c1ccc(Cl)c(Cl)c1 | half-life [9]: 5 min
inactive | – | 1300 nM | 6900 nM | 3 min | C[C@@H]1CN(c2ncccc2Cl)C[C@H](C)N1S(=O)(=O)c1ccc(Cl)c(Cl)c1 | half-life [9]: 6 min
inactive | 56 nM | 13 nM | 11 nM | – | C[C@@H]1CN(c2ccc(F)cc2C(F)(F)F)CCN1S(=O)(=O)c1cccc(N2CCOCC2)c1 | –
inactive | 190 nM | > 10000 nM | 160 nM | – | C[C@@H]1CN(c2ccc(F)cc2C(F)(F)F)CCN1S(=O)(=O)c1cccc(N2CCNCC2)c1 | –
inactive | 45 nM | 30 nM | 29 nM | – | CCN1CCN(c2cccc(S(=O)(=O)N3CCN(c4ccc(F)cc4C(F)(F)F)C[C@H]3C)c2)CC1 | –
inactive | – | 9900 nM | > 10000 nM | 30 min | O=C1CN(S(=O)(=O)c2ccc(Cl)c(Cl)c2)CCN1c1ncccc1C(F)(F)F | half-life [9]: 30 min
inactive | 220 nM | 370 nM | 12 nM | – | CCNC(=O)N1CCN(c2cccc(S(=O)(=O)N3CCN(c4ccc(F)cc4C(F)(F)F)C[C@H]3C)c2)CC1 | –
inactive | – | 61 nM | 190 nM | 5 min | O=S(=O)(c1ccc(Cl)c(Cl)c1)N1CCN(c2ncccc2C(F)(F)F)CC1 | half-life [9]: 5 min
inactive | 220 nM | 330 nM | 11 nM | – | COC(=O)N1CCN(c2cccc(S(=O)(=O)N3CCN(c4ccc(F)cc4C(F)(F)F)C[C@H]3C)c2)CC1 | –
inactive | 11 nM | 10 nM | 13 nM | 11 min | C[C@@H]1CN(c2ccc(F)cc2C(F)(F)F)CCN1S(=O)(=O)c1cccc(N2CCC(O)C2)c1 (stereo partly drawn) | bioavailability [5]: 9%; inhibition in vivo at 30 mg/kg (Rattus norvegicus [10]): 62%; Cmax [11]: 185 ng/mL; inhibition in vivo at 30 mg/kg (Mus musculus [7]): 47%; IC50 [12]: 13 nM; clearance [8]: 54 mL/min/kg; Activity (Rattus norvegicus [13]): inactive; Activity (Rattus norvegicus [16]): 19%; AUC [15]: 1040 ng·h/mL
inactive | – | 500 nM | > 10000 nM | 6 min | O=C1CN(c2ncccc2C(F)(F)F)CCN1S(=O)(=O)c1ccc(Cl)c(Cl)c1 | half-life [9]: 2 min
inactive | – | 68 nM | 250 nM | 8 min | O=S(=O)(c1ccc(Cl)c(Cl)c1)N1CCN(c2ccc(F)cc2C(F)(F)F)CC1 | half-life [9]: 12 min
inactive | 14 nM | 32 nM | 11 nM | – | C[C@@H]1CN(c2ccc(F)cc2C(F)(F)F)CCN1S(=O)(=O)c1cccc(N2CCC(C(N)=O)C2)c1 (stereo partly drawn) | –
inactive | 250 nM | 490 nM | 150 nM | – | CC(C)N1CCN(c2cccc(S(=O)(=O)N3CCN(c4ccc(F)cc4C(F)(F)F)C[C@H]3C)c2)CC1 | –
inactive | 13 nM | 10 nM | 12 nM | – | C[C@@H]1CN(c2ccc(F)cc2C(F)(F)F)CCN1S(=O)(=O)c1cccc(N2CC[C@@H](O)C2)c1 | –
inactive | 120 nM | 120 nM | 230 nM | – | C[C@@H]1CN(c2ccc(F)cc2C(F)(F)F)CCN1S(=O)(=O)c1cccc(-n2cnnc2)c1 | –
